# Experimental data taken from PubChem BioAssay.
# A number with no mark means an inactive call. Some of the results follow. The source made the active and inactive calls. Unless noted, no stated cut-off is given here; in the data, active means inhibition above about 19%; inactive means the rest.
# Key:
# [1] = compounds interfering with TAMRA-BSA probe, counter-screen for TCR-CD3 interaction inhibitor project, biochemical, fluorescence, TAMRA-labeled BSA (AID 652035; in the data active means inhibition above about 23%;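 further: 0% = buffer low control and 100% = reference high control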); conditions: TAMRA-labeled BSA probe fluorescence counterscreen; at 9.4 µM; stronger effect = higher value
# [2] = test system: T-cell receptor (TCR)-CD3 interaction, human; experiment: TCR-CD3 interaction inhibitors, retest, confirmation, biochemical, fluorescence, TAMRA-labeled TCR probe (AID 652036); conditions: TAMRA-labeled TCR probe fluorescence binding assay; at 9.4 µM; stronger effect = higher value
# [3] = test system: transactivating tegument protein VP16 (Human herpesvirus 1); experiment: VP16 transactivation reporter inhibitors, counter-screen for SRC2 inhibitor project, cell-based, luminescence, single concentration (AID 652007; in the data active means inhibition above about 36%); conditions: cell-based VP16 transactivation luciferase reporter, at 8.9 µM, stronger effect = higher value
# [4] = biological target: Nuclear receptor coactivator 2 (Homo sapiens) (UniProt Q15596); experiment: SRC2 coactivator transcriptional activity inhibitors, confirmation, cell-based, luminescence, HEK293, triplicate (AID 652008;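 active means mean inhibition above 46.5%, the solvent-only control mean plus 3 SD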;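 further: 0% = DMSO-treated cells and 100% = Gossypol at 36 µM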); conditions: HEK293 GAL4-SRC2 luciferase reporter, at 8.9 µM, stronger effect = higher value
# [5] = Gal4-VP16 luciferase reporter inhibitors, counter-screen for COUP-TFII antagonist project, cell-based, luminescence, HEK293 (AID 687007; in the data active means inhibition above about 13%); conditions: at 8.5 µM, stronger effect = higher value
# [6] = biological target: COUP transcription factor 2 (Homo sapiens) (UniProt P24468); experiment: NR2F2 transcriptional activity inhibitors, confirmation, cell-based, luciferase reporter, HEK293, triplicate (AID 687008;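 active means mean inhibition over three repeats above a set limit taken from the earlier primary screen, cut at about 38% in these data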;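 further: 100% = cells given the luciferase reporter alone without the COUP-TF2 vector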); conditions: HEK293 NGFI-A luciferase reporter, luminescence; at 8.5 µM; stronger effect = higher value
# [7] = biological target: Galanin receptor type 2 (Homo sapiens) (UniProt O43603); experiment: GALR2 antagonists, retest of hits, confirmation, cell-based (AID 866; in the data active means inhibition above about 27%;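 further: cells stimulated with galanin at about its EC80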); conditions: GALR2-expressing cells, antagonist mode, at 4 µM, stronger effect = higher value
# [8] = inhibitors of NFAT-driven beta-lactamase reporter, confirmation, counter-screen for GALR2 antagonist project, CHO NFAT-bla cells, FRET readout (AID 867;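 active means inhibition above the mean inhibition across tested compounds plus 3 SD, cut at about 27% in these data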;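 further: 0% = 500 nM thapsigargin stimulated wells and 100% = unstimulated BSA only wells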); conditions: thapsigargin-stimulated, at 4.2 µM, stronger effect = higher value
# [9] = biological target: (Lyso)-N-acylphosphatidylethanolamine lipase (Mus musculus) (UniProt Q8VD66); experiment: ABHD4 inhibitors, retest, confirmation, biochemical, fluorescence polarization, mouse (AID 720658;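 active means mean inhibition across replicates above the hit cutoff set in the primary screen, cut at about 30% in these data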;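 further: 0% = wild-type ABHD4 with DMSO and 100% = catalytically dead S159A mutant with DMSO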); conditions: purified mABHD4, FP-Rh probe fluorescence polarization; at 8.92 µM; stronger effect = higher value
# Procedure, shortened: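 Also added: Rhodamine-tagged fluorophosphonate probe FP-Rh / Assay system: mouse wild-type ABHD4 enzyme / Evaluation: % inhibition relative to DMSO and S159A mutant controls / Medium: HEPES pH 7.0 buffer with NaCl and Pluronic F-127 / Detection: fluorescence polarization at 525 nm excitation, 598 nm emission / Timing: 45 min compound-enzyme pre-incubation, then 60 min probe incubation, 25 °C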
# Chain of (Lyso)-N-acylphosphatidylethanolamine lipase (Mus musculus) (Q8VD66 whole entry, looked up): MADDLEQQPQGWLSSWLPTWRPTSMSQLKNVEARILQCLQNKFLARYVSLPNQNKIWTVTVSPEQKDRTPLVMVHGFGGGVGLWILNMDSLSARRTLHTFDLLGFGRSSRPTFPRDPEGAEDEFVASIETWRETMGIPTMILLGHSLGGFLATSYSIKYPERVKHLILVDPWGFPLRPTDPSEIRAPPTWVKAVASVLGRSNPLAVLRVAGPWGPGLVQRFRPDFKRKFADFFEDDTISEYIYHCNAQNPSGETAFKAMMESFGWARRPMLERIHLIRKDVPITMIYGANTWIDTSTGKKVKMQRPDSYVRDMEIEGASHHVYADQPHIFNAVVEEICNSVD
# Chain of Nuclear receptor coactivator 2 (Homo sapiens) (Q15596 whole entry, looked up, the tested form may be a part): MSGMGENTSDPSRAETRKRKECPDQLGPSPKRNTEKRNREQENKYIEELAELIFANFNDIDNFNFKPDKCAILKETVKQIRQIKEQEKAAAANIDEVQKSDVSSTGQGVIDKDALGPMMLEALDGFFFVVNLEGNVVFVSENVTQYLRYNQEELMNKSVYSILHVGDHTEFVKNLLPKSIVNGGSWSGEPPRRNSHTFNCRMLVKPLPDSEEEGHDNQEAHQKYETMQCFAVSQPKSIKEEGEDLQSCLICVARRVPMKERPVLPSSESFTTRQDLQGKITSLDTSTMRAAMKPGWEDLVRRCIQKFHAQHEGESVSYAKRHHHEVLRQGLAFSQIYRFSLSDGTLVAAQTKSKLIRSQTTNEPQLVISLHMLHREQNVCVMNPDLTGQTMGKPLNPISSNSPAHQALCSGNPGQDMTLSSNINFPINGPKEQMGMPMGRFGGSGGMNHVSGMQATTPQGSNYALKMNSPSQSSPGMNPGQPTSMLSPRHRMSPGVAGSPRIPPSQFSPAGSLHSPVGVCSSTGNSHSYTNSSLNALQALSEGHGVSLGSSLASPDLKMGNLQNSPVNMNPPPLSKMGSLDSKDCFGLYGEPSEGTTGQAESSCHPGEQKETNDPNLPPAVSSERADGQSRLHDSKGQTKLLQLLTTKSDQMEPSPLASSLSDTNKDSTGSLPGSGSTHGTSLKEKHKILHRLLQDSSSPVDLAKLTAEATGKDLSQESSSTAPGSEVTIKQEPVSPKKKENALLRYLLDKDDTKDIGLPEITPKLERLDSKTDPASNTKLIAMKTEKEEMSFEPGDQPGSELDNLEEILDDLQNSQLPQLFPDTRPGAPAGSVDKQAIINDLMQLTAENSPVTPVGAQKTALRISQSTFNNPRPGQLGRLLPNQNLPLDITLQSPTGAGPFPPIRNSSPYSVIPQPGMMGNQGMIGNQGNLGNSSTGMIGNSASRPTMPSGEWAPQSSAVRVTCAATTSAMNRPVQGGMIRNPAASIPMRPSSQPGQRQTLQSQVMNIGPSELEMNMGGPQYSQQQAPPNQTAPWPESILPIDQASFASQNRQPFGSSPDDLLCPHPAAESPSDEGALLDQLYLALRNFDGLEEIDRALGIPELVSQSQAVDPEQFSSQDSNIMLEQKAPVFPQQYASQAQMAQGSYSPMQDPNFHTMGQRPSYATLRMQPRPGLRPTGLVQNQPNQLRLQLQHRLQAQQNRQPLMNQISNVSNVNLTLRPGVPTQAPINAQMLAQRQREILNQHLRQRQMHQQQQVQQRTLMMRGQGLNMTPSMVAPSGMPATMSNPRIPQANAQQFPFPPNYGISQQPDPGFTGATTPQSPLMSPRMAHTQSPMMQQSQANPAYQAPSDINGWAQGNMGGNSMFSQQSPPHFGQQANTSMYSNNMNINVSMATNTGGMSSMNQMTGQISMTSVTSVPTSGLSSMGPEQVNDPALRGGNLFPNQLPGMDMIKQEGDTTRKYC
# Chain of COUP transcription factor 2 (Homo sapiens) (P24468 whole entry, looked up): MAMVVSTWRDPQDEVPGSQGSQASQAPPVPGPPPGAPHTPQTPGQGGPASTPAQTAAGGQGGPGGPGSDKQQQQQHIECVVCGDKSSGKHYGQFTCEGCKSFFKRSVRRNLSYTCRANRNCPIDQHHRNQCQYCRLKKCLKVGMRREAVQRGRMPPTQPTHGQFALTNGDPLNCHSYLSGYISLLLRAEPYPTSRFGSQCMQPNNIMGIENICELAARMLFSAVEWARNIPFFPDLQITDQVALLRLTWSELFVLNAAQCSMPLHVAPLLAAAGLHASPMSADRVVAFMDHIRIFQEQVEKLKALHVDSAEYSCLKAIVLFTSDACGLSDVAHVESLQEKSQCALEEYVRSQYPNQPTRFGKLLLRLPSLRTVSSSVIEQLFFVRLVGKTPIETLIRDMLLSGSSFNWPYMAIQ
# Chain of Galanin receptor type 2 (Homo sapiens) (O43603 whole entry, looked up): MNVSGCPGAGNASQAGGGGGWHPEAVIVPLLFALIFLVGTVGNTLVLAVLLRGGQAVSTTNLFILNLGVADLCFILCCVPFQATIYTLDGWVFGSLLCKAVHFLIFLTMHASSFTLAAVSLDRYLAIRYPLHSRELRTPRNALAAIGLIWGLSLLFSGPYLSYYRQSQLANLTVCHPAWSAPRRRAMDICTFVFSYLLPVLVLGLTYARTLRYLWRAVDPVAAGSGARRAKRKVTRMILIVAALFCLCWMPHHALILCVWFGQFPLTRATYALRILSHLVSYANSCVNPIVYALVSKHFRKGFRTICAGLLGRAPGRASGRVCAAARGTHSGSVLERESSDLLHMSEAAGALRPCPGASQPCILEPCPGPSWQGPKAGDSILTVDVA
smiles,measurement,setting,value
O=S(=O)(O)c1cc2onnc2c2ccccc12,inhibition,[1],11%
same,inhibition,[2],4.6%
CCOc1ccc(-n2c(O)c(/C=N/Nc3nnc(C)c(=O)[nH]3)c3ccccc3c2=O)cc1,inhibition,[1],-21.4%
same,inhibition,[2],26% (active)
Cc1ccc(C(=O)NCC(=O)O)cc1S(=O)(=O)N1CCCCC1,inhibition,[1],2.01%
same,inhibition,[2],5.08%
CCN(C(=O)Nc1cccc2ccccc12)c1ccccc1,inhibition,[1],2.01%
same,inhibition,[2],3.23%
C[C@H]1CCC/C=C/C(=O)c2c(O)cc(O)cc2CC(=O)O1,inhibition,[3],41.5% (active)
same,inhibition,[4],55.5% (active)
same,inhibition,[5],49.3% (active)
same,inhibition,[6],-1.02%
O=C(c1c(F)cccc1F)N1CCN(S(=O)(=O)c2ccc3c(c2)OCCO3)CC1,inhibition,[3],-6.59%
same,inhibition,[4],23.6%
same,inhibition,[5],-10.6%
same,inhibition,[6],23.4%
CN(C)CCNC(=O)C(C(=O)c1ccccc1)n1ccccc1=O (stereo not given),inhibition,[1],-0.25%
same,inhibition,[2],2.79%
COc1ccc(OC)c(NC(=O)c2cc(-c3cc(F)ccc3OCC3CCCO3)n[nH]2)c1 (stereo not given),inhibition,[3],1.64%
same,inhibition,[4],-1.6%
same,inhibition,[5],3.7%
same,inhibition,[6],-6.7%
COc1ccc(NS(=O)(=O)c2cc(NC(=O)/C=C/c3cc(OC)c(OC)c(OC)c3)ccc2N2CCCCC2)cc1,inhibition,[1],11%
same,inhibition,[2],29.4% (active)
Cc1ccc(-c2nc(CSCC(=O)NC3CCN(Cc4ccccc4)CC3)c(C)o2)cc1,inhibition,[3],11%
same,inhibition,[4],33.9%
same,inhibition,[5],0.41%
same,inhibition,[6],22.5%
Cc1ccc(O)c(/C=N/NC(=O)COc2ccc3c(C)cc(=O)oc3c2)c1,inhibition,[1],-10.9%
same,inhibition,[2],46.1% (active)
COc1ccccc1C(=O)NNC(=O)c1ccc(NC(=O)c2ccccc2)cc1,inhibition,[1],-8.35%
same,inhibition,[2],35.5% (active)
CCC(=O)NC(=S)Nc1ccc(NC(=O)c2ccco2)c(Cl)c1,inhibition,[1],3.69%
same,inhibition,[2],13.4%
C=CCn1c(=O)c(C(=O)Nc2ncccc2O)c(O)c2ccccc21,inhibition,[1],-7.93%
same,inhibition,[2],16.6%
CN1CCN(/N=C/c2ccc(C#N)cc2)CC1,inhibition,[1],1.63%
same,inhibition,[2],2.78%
CNS(=O)(=O)c1ccc2c(c1)[nH]c(=S)n2C,inhibition,[1],10.3%
same,inhibition,[2],10.3%
CNC(=S)NNC(=O)c1cccn(Cc2ccccc2)c1=O,inhibition,[1],4.48%
same,inhibition,[2],46.7% (active)
COc1cc(C(=O)NCC2(c3ccccc3)CCCC2)ccc1OC(C)C,inhibition,[1],1.07%
same,inhibition,[2],2.19%
COc1ccc(-c2c(-c3cc(OC)cc(OC)c3)n(C)c3ccc(-c4ccn[nH]4)cc23)cc1,inhibition,[1],1.44%
same,inhibition,[2],-1.35%
Cc1ccc2nc(-c3ccc(Br)cc3)cn2c1,inhibition,[3],9.32%
same,inhibition,[4],78.4% (active)
same,inhibition,[5],-12.3%
same,inhibition,[6],19.1%
O=C(Nc1cccc(-c2nc3ccccc3[nH]2)c1)c1ccc(C(=O)Nc2cccc(-c3nc4ccccc4[nH]3)c2)cc1,inhibition,[1],9.76%
same,inhibition,[2],10.8%
COc1ccc(/C=C2/SC(=O)N(CCCCCC(=O)Nc3ccccc3C(=O)O)C2=S)cc1,inhibition,[3],53.8% (active)
same,inhibition,[4],63.9% (active)
same,inhibition,[5],29.6% (active)
same,inhibition,[6],17.7%
O=C(N/N=C/c1ccco1)c1ccc(C(=O)N/N=C/c2ccco2)o1,inhibition,[1],-19.7%
same,inhibition,[2],28.2% (active)
CN(C)S(=O)(=O)c1cccc(NC(=O)COC(=O)C2(c3ccccc3F)CCCC2)c1,inhibition,[7],17.7%
same,inhibition,[8],15.1%
same,inhibition,[3],-4.31%
same,inhibition,[4],0.58%
COc1ccccc1C(=O)NNC(=O)CCN1C(=O)/C(=C\c2ccccc2)SC1=S,inhibition,[1],-8.51%
same,inhibition,[2],9.19%
Cc1ccc(-c2nn(-c3ccccc3)cc2/C=C/C(=O)Nc2cccc(S(N)(=O)=O)c2)cc1,inhibition,[1],26.6% (active)
same,inhibition,[2],48.1% (active)
Oc1ccc(N=Cc2c(O)ccc3ccccc23)cc1,inhibition,[1],-3.16%
same,inhibition,[2],4.09%
O=C1C(Cc2ccc(O)cc2)NC(=S)N1Cc1ccccc1 (stereo not given),inhibition,[1],-2.95%
same,inhibition,[2],-0.37%
CN1OC[C@@H]2CN(S(=O)(=O)c3cccc(C(F)(F)F)c3)[C@H](c3ccc(-c4cc5ccccc5o4)cc3)C[C@@H]21,inhibition,[3],3.18%
same,inhibition,[4],46.3%
same,inhibition,[5],-5.07%
same,inhibition,[6],0.77%
CCOCC(=O)NCc1ccc2c(c1)cc(C)n2C,inhibition,[1],6.46%
same,inhibition,[2],6.18%
Cc1cc2nc3c(=O)[nH]c(=O)nc-3n(C[C@H](O)[C@H](O)[C@H](O)CO)c2cc1C,inhibition,[1],50.4% (active)
same,inhibition,[2],33.3% (active)
O=C1NC[C@@H](Cc2ccc(O)cc2)N(CCc2cccc(F)c2)C1=O,inhibition,[3],-20.2%
same,inhibition,[4],-26.9%
same,inhibition,[5],4.3%
same,inhibition,[6],5.14%
COc1ccc(C(=O)NC(=S)NNC(=O)CCc2ccccc2)cc1,inhibition,[1],4.22%
same,inhibition,[2],13%
O=c1c2ccccc2c(-c2ccccc2)nn1-c1ccccn1,inhibition,[1],-1.19%
same,inhibition,[2],-0.97%
COc1ccc(Br)cc1/C=N/Nc1ccc(S(=O)(=O)Nc2ccccc2C(=O)O)cc1[N+](=O)[O-],inhibition,[9],20.7%
CCc1ccc(-c2nc(SCC(=O)NC3CCCC3)n[nH]2)cc1,inhibition,[5],-22.9%
same,inhibition,[6],11.9%
Cc1ccc(CNC(=O)Nc2nnc([C@H]3C[C@H](O)[C@@H](CO)O3)s2)cc1,inhibition,[5],-1.25%
same,inhibition,[6],11.2%
Cc1ccc(Nc2nc(CSc3nnc(-c4ccncc4)n3-c3ccccc3C)cs2)cc1,inhibition,[5],-8.65%
same,inhibition,[6],11.9%
O=S1(=O)c2c(cccc2N2CCCC2)O[C@H](COCc2ccccc2)CN1C1CC1,inhibition,[1],-4.17%
same,inhibition,[2],1.77%
COc1ccc(NC(=O)C2Cc3c(-c4cccc(NC(C)=O)c4)ccnc3O2)cc1OC (stereo not given),inhibition,[5],-1.35%
same,inhibition,[6],14.6%
CCCCn1c(SCc2ncc(-c3ccccc3)o2)nc2cc(S(N)(=O)=O)ccc21,inhibition,[5],6.53%
same,inhibition,[6],14.4%
C/C=C/C=C/C(=O)O,inhibition,[1],3.35%
same,inhibition,[2],6.03%
CN(CCc1ccccc1)C(=O)c1cccc(NC(=O)Cc2cccc(NC(=O)C3CCCN(C(=O)CCc4ccccc4)C3)c2)c1 (stereo not given),inhibition,[5],-3.76%
same,inhibition,[6],15.9%
NS(=O)(=O)c1ccc(CCNc2nc(C(F)(F)F)nc3ccccc23)cc1,inhibition,[5],-10.4%
same,inhibition,[6],0.16%
Cc1ccccc1CS(=O)(=O)Cc1ccc(C(=O)Nc2ccc(Cl)cc2)o1,inhibition,[5],-1.58%
same,inhibition,[6],41.5% (active)
O=C(O)c1cc([N+](=O)[O-])c(Nc2cccc3ccccc23)c([N+](=O)[O-])c1,inhibition,[9],39.9% (active)
N#CC(C#N)=CN=c1ccn(Cc2ccc(Cl)cc2Cl)cc1,inhibition,[5],-2.5%
same,inhibition,[6],9.12%
COc1ccc(CC(=O)N/N=C/c2cc([N+](=O)[O-])cc(Br)c2O)cc1,inhibition,[1],-11.9%
same,inhibition,[2],40% (active)
Cc1cc2ccccc2n1CCNC(=O)COc1ccc2ccccc2c1,inhibition,[1],8.77%
same,inhibition,[2],2.99%
same,inhibition,[9],1.54%
CC(=O)Oc1ccc(N(C(C)=O)S(=O)(=O)c2ccc3ccccc3c2)cc1Br,inhibition,[9],30.6% (active)
CCOC(=O)N1CCN(C(=O)C[C@@H]2C(=O)N(CCc3ccc(Cl)cc3)C3=CCCC[C@]32C(=O)OCC)CC1,inhibition,[5],-8.45%
same,inhibition,[6],9.27%
c1ccc(Cc2ccc(OCCn3ccnc3)cc2)cc1,inhibition,[5],-6.15%
same,inhibition,[6],9.96%
CN(c1cccc(NC(=O)c2ccc(CN3CCc4ccccc4C3)cc2)c1)S(C)(=O)=O,inhibition,[5],4.04%
same,inhibition,[6],41.2% (active)
COc1cc(/C=C/C(=O)n2cnc3ccccc32)cc(OC)c1OC,inhibition,[5],-14.2%
same,inhibition,[6],16.1%
Cc1ccccc1OCC(=O)Nc1ccc(N2CCN(C(=O)C(C)C)CC2)c(Cl)c1,inhibition,[5],-4.24%
same,inhibition,[6],10.5%
COc1ccc(Br)cc1C(=O)NC(=S)Nc1cc(-c2nc3ccccc3[nH]2)ccc1C,inhibition,[1],17.9%
same,inhibition,[2],34.4% (active)
CCC(=O)Nc1ccc(C(=O)CSc2nnc(CNc3ccc(Cl)cc3)o2)cc1OC,inhibition,[5],-6.4%
same,inhibition,[6],17.3%
COc1ccc2nc(Nc3nc4ccc(NC(C)=O)cc4s3)sc2c1,inhibition,[9],39.4% (active)
O=C(c1cc(C(=O)N2CCN(c3ccc(F)cc3)CC2)cc([N+](=O)[O-])c1)N1CCN(c2ccc(F)cc2)CC1,inhibition,[5],-2.78%
same,inhibition,[6],46.7% (active)
O=C(N/N=C/c1cc([N+](=O)[O-])ccc1O)/C(=C\c1cccs1)NC(=O)c1ccccc1,inhibition,[1],-11.3%
same,inhibition,[2],35% (active)
Cc1ccc(NC(=O)C2CC(=O)N(c3ccc4c(c3)OCCO4)C2)cc1S(=O)(=O)N1CCCCCC1 (stereo not given),inhibition,[5],-2.18%
same,inhibition,[6],14.1%
Cc1ccc(-n2nc3c(=O)n(C(C)C(=O)NCc4ccc5c(c4)OCO5)nc(C)c3c2C)cc1 (stereo not given),inhibition,[5],-6.28%
same,inhibition,[6],11.8%
O=C(Nc1ccc(S(=O)(=O)N2CCOCC2)cc1)C1CCN(S(=O)(=O)c2ccc(Cl)cc2)CC1,inhibition,[5],0.86%
same,inhibition,[6],12.2%
CCN(CC)P(=O)(C(NC(=O)OC)C(F)(F)C(F)(F)C(F)(F)C(F)F)N(CC)CC (stereo not given),inhibition,[5],7.83%
same,inhibition,[6],14.8%
NS(=O)(=O)c1ccc(CCNC(=O)c2ccc(Cl)c(S(=O)(=O)N3CCCCCC3)c2)cc1,inhibition,[5],5.82%
same,inhibition,[6],39.1% (active)
